Data reported in PubChem BioAssay AID504513 (The Scripps Research Institute Molecular Screening Center, 2011).
Active and inactive are the calls of the source.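 Rule for the calls: active = PAFAH2 inhibition at least 50% at 0.2 µM with under 50% on each related off-target enzyme; inactive = the rest, including PAFAH2 hits that also hit off-targets.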

What was measured:
Test in all cases: competitive ABPP of PAFAH2 versus anti-target hydrolases – cell lysate, fluorescence, gel-based ABPP, BW5147 T-cell proteome, powder samples, late-stage follow-up (AID 504513);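 note: 0% = DMSO-only band intensity and 100% = blank gel background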
ABHD11 = conditions: BW5147 mouse T-cell proteome, FP-Rh gel ABPP, stronger effect = higher value
Method in brief: (§1)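 System – mouse BW5147 T-cell soluble lysate · Input – 1 mg/mL soluble protein · Reagent – FP-Rh probe at 2 µM · Compound dosing – 0.02, 0.2 or 1 µM compound · Times – 30 min compound, 30 min probe at 25 °C · Signal – in-gel fluorescence of probe-labelled bands, integrated optical density · Read-out – percent band labelling lost versus DMSO control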

[1] = target: Platelet-activating factor acetylhydrolase 2, cytoplasmic (Mus musculus) (UniProt Q8VDG7); conditions: FP-Rh gel ABPP, stronger effect = higher value
Chain of Platelet-activating factor acetylhydrolase 2, cytoplasmic (Mus musculus) (Q8VDG7 whole entry, looked up): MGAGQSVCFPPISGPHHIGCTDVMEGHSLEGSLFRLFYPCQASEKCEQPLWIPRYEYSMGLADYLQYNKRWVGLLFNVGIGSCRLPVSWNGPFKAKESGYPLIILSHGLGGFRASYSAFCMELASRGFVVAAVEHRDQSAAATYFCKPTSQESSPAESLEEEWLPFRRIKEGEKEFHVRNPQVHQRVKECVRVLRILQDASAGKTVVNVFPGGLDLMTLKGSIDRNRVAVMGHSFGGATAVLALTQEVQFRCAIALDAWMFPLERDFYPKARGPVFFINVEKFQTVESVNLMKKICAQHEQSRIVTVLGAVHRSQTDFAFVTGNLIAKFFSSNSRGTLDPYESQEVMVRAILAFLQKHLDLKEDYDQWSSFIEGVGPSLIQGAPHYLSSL
Method in brief: as §1

LYPLA1 = conditions: BW5147 mouse T-cell proteome, FP-Rh gel ABPP, stronger effect = higher value
Method in brief: as §1

ESD = conditions: BW5147 mouse T-cell proteome, FP-Rh gel ABPP, stronger effect = higher value
Method in brief: as §1

APEH = conditions: BW5147 mouse T-cell proteome, FP-Rh gel ABPP, stronger effect = higher value
Method in brief: as §1

Structure (SMILES) | inhibition (ABHD11; at 1 µM) | inhibition (ABHD11; inhibition, at 0.02 µM) | inhibition (ABHD11; inhibition, at 0.2 µM) | inhibition ([1]; PAFAH2, at 1 µM) | inhibition ([1]; PAFAH2, inhibition, at 0.02 µM) | inhibition ([1]; PAFAH2, inhibition, at 0.2 µM) | inhibition (LYPLA1; at 1 µM) | inhibition (LYPLA1; inhibition, at 0.02 µM) | inhibition (LYPLA1; inhibition, at 0.2 µM) | inhibition (ESD; at 1 µM) | inhibition (ESD; inhibition, at 0.02 µM) | inhibition (ESD; inhibition, at 0.2 µM) | inhibition (APEH; at 1 µM) | inhibition (APEH; inhibition, at 0.02 µM) | inhibition (APEH; inhibition, at 0.2 µM)
O=C(N1CCCC1)n1ncc(-c2ccc(-c3ccccc3)cc2)n1 | 0% (inactive) | 0% | 0% | 100% | 100% | 100% | 0% (inactive) | 0% | 0% | 0% (inactive) | 0% | 0% | 0% (inactive) | 0% | 0%
O=C(N1CCOCC1)n1ncc(-c2ccc(OC(F)(F)F)cc2)n1 | 100% | 25% | 100% | 50% | 0% | 50% | 0% (inactive) | 0% | 0% | 0% (inactive) | 0% | 0% | 0% (inactive) | 0% | 0%
O=C(n1ccnn1)n1c2ccccc2c2ccccc21 | 0% (inactive) | 0% | 0% | 0% (inactive) | 0% | 0% | 0% (inactive) | 0% | 0% | 0% (inactive) | 0% | 0% | 0% (inactive) | 0% | 0%
CCN(CC)C(=O)n1ccnn1 | 0% (inactive) | 0% | 0% | 0% (inactive) | 0% | 0% | 0% (inactive) | 0% | 0% | 0% (inactive) | 0% | 0% | 0% (inactive) | 0% | 0%
O=C(N1CCCC1)n1ncc(-c2ccc(Oc3ccccc3)cc2)n1 | 0% (inactive) | 0% | 0% | 100% | 100% | 100% | 0% (inactive) | 0% | 0% | 0% (inactive) | 0% | 0% | 100% | 0% | 100%
O=C(N(c1ccccc1)c1ccccc1)n1ccnn1 | 100% | 0% | 50% | 0% (inactive) | 0% | 0% | 0% (inactive) | 0% | 0% | 0% (inactive) | 0% | 0% | 0% (inactive) | 0% | 0%
O=C(N1CCOCC1)n1ncc(-c2cc(F)cc(F)c2)n1 | 100% | 50% | 100% | 100% | 0% | 100% | 0% (inactive) | 0% | 0% | 50% (inactive) | 0% | 25% | 100% | 0% | 100%
CN(C)C(=O)n1ccnn1 | 0% (inactive) | 0% | 0% | 0% (inactive) | 0% | 0% | 0% (inactive) | 0% | 0% | 0% (inactive) | 0% | 0% | 0% (inactive) | 0% | 0%
COc1ccc2cc(-c3cnn(C(=O)N4CCCC4)n3)ccc2c1 | 0% (inactive) | 0% | 0% | 100% | 0% | 100% | 0% (inactive) | 0% | 0% | 0% (inactive) | 0% | 0% | 100% (inactive) | 0% | 25%
CN(C(=O)n1ccnn1)c1ccccc1 | 100% (inactive) | 0% | 0% | 0% (inactive) | 0% | 0% | 0% (inactive) | 0% | 0% | 0% (inactive) | 0% | 0% | 0% (inactive) | 0% | 0%

Further lines, results first:

inhibition (ABHD11; at 1 µM) | inhibition (ABHD11; inhibition, at 0.02 µM) | inhibition (ABHD11; inhibition, at 0.2 µM) | inhibition ([1]; PAFAH2, at 1 µM) | inhibition ([1]; PAFAH2, inhibition, at 0.02 µM) | inhibition ([1]; PAFAH2, inhibition, at 0.2 µM) | inhibition (LYPLA1; at 1 µM) | inhibition (LYPLA1; inhibition, at 0.02 µM) | inhibition (LYPLA1; inhibition, at 0.2 µM) | inhibition (ESD; at 1 µM) | inhibition (ESD; inhibition, at 0.02 µM) | inhibition (ESD; inhibition, at 0.2 µM) | inhibition (APEH; at 1 µM) | inhibition (APEH; inhibition, at 0.02 µM) | inhibition (APEH; inhibition, at 0.2 µM) | Structure (SMILES)
50% (inactive) | 0% | 0% | 50% (inactive) | 0% | 0% | 0% (inactive) | 0% | 0% | 0% (inactive) | 0% | 0% | 0% (inactive) | 0% | 0% | O=C(N1CCCCC1)n1ccnn1
100% | 0% | 100% | 100% | 75% | 100% | 0% (inactive) | 0% | 0% | 0% (inactive) | 0% | 0% | 100% | 0% | 100% | O=C(N1CCCC1)n1ncc(-c2ccccc2)n1
100% (inactive) | 0% | 0% | 0% (inactive) | 0% | 0% | 0% (inactive) | 0% | 0% | 0% (inactive) | 0% | 0% | 0% (inactive) | 0% | 0% | C=CCN(CC=C)C(=O)n1ccnn1
100% | 50% | 100% | 75% | 25% | 50% | 0% (inactive) | 0% | 0% | 0% (inactive) | 0% | 0% | 50% (inactive) | 0% | 25% | O=C(N1CCOCC1)n1ncc(-c2ccccc2)n1
50% (inactive) | 0% | 0% | 0% (inactive) | 0% | 0% | 0% (inactive) | 0% | 0% | 0% (inactive) | 0% | 0% | 0% (inactive) | 0% | 0% | CN1CCN(C(=O)n2ccnn2)CC1
100% | 25% | 100% | 50% | 0% | 50% | 0% (inactive) | 0% | 0% | 0% (inactive) | 0% | 0% | 0% (inactive) | 0% | 0% | O=C(N1CCOCC1)n1ncc(C(O)(c2ccccc2)c2ccccc2)n1
50% | 0% | 50% | 100% | 25% | 100% | 0% (inactive) | 0% | 0% | 0% (inactive) | 0% | 0% | 100% | 0% | 100% | O=C(N1CCCC1)n1ncc(-c2ccc(OC(F)(F)F)cc2)n1
100% (inactive) | 0% | 0% | 100% (inactive) | 0% | 0% | 100% (inactive) | 0% | 0% | 0% (inactive) | 0% | 0% | 100% (inactive) | 0% | 0% | O=C(N1CCCC1)n1ccnn1
100% | 0% | 100% | 100% | 0% | 100% | 0% (inactive) | 0% | 0% | 0% (inactive) | 0% | 0% | 100% | 0% | 100% | O=C(N1CCCC1)n1ncc(C(O)(c2ccccc2)c2ccccc2)n1
